Data on 19 compounds can be found in ChEMBL document CHEMBL5143713, “Multitarget, Selective Compound Design Yields Potent Inhibitors of a Kinetoplastid Pteridine Reductase 1” (J Med Chem, 2022).

One data set has as its target T1, Dihydrofolate reductase (Homo sapiens, UniProt P00374).
T1 sequence (P00374 whole entry): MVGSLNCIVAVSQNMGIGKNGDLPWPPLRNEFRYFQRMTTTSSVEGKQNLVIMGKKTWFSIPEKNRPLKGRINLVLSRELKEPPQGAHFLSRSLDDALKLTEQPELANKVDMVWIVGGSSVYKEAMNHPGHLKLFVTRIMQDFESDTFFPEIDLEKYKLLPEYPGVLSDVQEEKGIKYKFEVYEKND
The data set is described as follows: Inhibition of recombinant human DHFR expressed in Escherichia coli BL21 (DE3) cells using dihydrofolate as substrate in presence of NADPH by spectrophotometric analysis. In kind it is toxicity.

In data set [1] the target is Bifunctional dihydrofolate reductase-thymidylate synthase (Leishmania major, UniProt P07382). The data set can be described thus: Inhibition of recombinant Leishmania major DHFR-TS expressed in Escherichia coli BL21 (DE3) cells using dihydrofolate as substrate in presence of NADPH by spectrophotometric analysis.
Sequence of Bifunctional dihydrofolate reductase-thymidylate synthase (Leishmania major, UniProt P07382) (P07382 whole entry): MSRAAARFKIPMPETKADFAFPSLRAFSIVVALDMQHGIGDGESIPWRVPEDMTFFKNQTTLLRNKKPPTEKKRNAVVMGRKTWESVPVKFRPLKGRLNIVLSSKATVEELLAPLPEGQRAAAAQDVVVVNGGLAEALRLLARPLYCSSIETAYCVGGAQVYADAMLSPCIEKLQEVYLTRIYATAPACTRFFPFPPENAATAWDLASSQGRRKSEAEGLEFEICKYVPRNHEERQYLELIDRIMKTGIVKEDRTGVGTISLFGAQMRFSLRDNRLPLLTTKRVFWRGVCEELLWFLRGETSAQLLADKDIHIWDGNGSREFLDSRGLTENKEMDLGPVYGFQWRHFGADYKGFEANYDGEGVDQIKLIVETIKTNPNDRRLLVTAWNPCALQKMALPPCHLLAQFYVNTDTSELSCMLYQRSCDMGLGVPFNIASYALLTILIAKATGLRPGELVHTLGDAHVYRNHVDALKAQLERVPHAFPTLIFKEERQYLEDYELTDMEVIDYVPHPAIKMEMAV
Data set [2] has as its target T2, Pteridine reductase, putative (Trypanosoma brucei, UniProt Q581W1).
T2 sequence (Q581W1 whole entry): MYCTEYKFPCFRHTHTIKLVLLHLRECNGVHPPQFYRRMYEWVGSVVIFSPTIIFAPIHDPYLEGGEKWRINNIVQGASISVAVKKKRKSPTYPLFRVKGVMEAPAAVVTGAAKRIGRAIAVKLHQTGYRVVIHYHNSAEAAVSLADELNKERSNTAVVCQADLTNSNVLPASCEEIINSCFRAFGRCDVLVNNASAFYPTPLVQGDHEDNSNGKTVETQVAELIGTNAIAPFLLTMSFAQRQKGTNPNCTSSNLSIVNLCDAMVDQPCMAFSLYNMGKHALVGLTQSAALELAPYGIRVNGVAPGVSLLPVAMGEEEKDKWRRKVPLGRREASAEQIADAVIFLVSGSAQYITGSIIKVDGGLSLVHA
The data set is described as follows: Inhibition of recombinant Trypanosoma brucei PTR1 expressed in Escherichia coli BL21 (DE3) cells using H2B as substrate in presence of cytochrome c and NADPH by envision multilabel reader.

The test system of a further data set is A549. The data set is described as follows: Cytotoxicity against human A549 cells at 10 uM measured after 48 hrs by Celltiter-Glo assay relative to control. The format is toxicity, cell-based. Conditions: a549, 48 h. The method in brief:
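Tested at 10 μM. A549 cells grown in DMEM with 10% FCS, streptomycin 100 μg/mL and penicillin G 100 U/mL. Viability read as cellular ATP by CellTiter-Glo luminescence.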
(In general: In ATP-based viability assays light output follows the ATP content of the culture.)

Data set [3] deals with Bifunctional dihydrofolate reductase-thymidylate synthase (Trypanosoma brucei brucei, UniProt Q27783). The data set can be described thus: Inhibition of recombinant Trypanosoma brucei DHFR-TS expressed in Escherichia coli BL21 (DE3) cells using dihydrofolate as substrate in presence of NADPH by spectrophotometric analysis.
Sequence of Bifunctional dihydrofolate reductase-thymidylate synthase (Trypanosoma brucei brucei, UniProt Q27783) (Q27783 whole entry): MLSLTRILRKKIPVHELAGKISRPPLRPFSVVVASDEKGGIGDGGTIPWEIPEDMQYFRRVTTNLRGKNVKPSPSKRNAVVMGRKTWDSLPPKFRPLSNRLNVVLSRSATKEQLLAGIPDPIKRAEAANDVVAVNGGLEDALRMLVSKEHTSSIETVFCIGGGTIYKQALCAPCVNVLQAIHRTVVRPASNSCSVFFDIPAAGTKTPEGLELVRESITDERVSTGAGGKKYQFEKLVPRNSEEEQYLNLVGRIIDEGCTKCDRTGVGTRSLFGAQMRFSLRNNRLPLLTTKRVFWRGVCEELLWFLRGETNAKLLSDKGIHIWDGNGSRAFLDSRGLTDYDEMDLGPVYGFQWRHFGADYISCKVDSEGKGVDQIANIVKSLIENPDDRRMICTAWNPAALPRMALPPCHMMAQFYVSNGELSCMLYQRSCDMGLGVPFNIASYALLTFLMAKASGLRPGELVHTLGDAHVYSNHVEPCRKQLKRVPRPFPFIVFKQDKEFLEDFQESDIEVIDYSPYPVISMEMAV
For a further data set, the system named is 786-0. The data set can be described thus: Mitochondrial toxicity in human 786-0 cells at 10 uM incubated with compound for 6 hrs followed by incubation with MitoTracker Red chloromethyl-X-rosamine dye for 45 mins by imaging analysis relative to control. In kind it is cell-based. The following applies: 786-0, 6 h. The procedure, abridged:
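Tested at 10 μM. 786-O cells kept in RPMI-1640 with 2 mM glutamine, 10% FCS, streptomycin 100 μg/mL and penicillin G 100 U/mL. Mitochondrial toxicity read as MitoTracker Red (chloromethyl-X-rosamine) uptake by high-content imaging.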

For data set [4], the system named is human DHFR versus Leishmania major DHFR. The data set is described as follows: Selectivity index, ratio of IC50 for human DHFR to IC50 for Leishmania major DHFR. In kind it is toxicity. The following applies: read-out: Ratio IC50.
The subject of data set [5] is human DHFR versus Trypanosoma brucei DHFR. The data set is described as follows: Selectivity index, ratio of IC50 for human DHFR to IC50 for Trypanosoma brucei DHFR. In kind it is toxicity. The following applies: read-out: Ratio IC50.
The test system of data set [6] is human DHFR versus Leishmania major PTR1. The data set is described as follows: Selectivity index, ratio of IC50 for human DHFR to IC50 for Leishmania major PTR1. In kind it is toxicity. Conditions: read-out: Ratio IC50.
Data set [7] has as its system human DHFR versus Trypanosoma brucei PTR1. The data set can be described thus: Selectivity index, ratio of IC50 for human DHFR to IC50 for Trypanosoma brucei PTR1. The following applies: read-out: Ratio IC50. In kind it is toxicity.
In a further data set the target is T3, Pteridine reductase 1 (Leishmania major, UniProt Q01782).
T3 sequence (Q01782 whole entry): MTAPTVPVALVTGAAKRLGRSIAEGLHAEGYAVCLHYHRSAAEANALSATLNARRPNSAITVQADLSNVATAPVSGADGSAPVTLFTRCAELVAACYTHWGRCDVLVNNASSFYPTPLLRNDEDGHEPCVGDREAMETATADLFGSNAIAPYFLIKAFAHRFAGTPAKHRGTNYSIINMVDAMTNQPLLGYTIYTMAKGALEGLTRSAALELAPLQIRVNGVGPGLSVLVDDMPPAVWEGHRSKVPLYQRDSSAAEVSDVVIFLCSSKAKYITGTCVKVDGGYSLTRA
The data set is described as follows: Inhibition of recombinant Leishmania major PTR1 expressed in Escherichia coli BL21 (DE3) cells using H2B as substrate in presence of cytochrome c and NADPH by envision multilabel reader.

For orientation: IC50 means the concentration that inhibits the measured activity by half.

As to `COC(=O)C1CCN(C(=O)c2ccc(N(C)Cc3cnc4nc(N)nc(N)c4n3)cc2)CC1`, the IC50 at Dihydrofolate reductase is 44 µM; in [1] it was 0.26 µM; in data set [2] it was 0.05 µM; in [3], 0.27 µM. The figures for the Activity with A549 and with 786-0 were 100% and 0%, respectively.

For the compound `COC(=O)C1CCN(C(=O)c2cccc(NCc3cnc4nc(N)nc(N)c4n3)c2)CC1`, the selectivity ratio in [4] was 2; in data set [5] it was 3; in data set [6] it was 35; in data set [7] it was 393. The IC50 turned out to be 59 µM on Dihydrofolate reductase, 0.15 µM in data set [2] and 1.69 µM at Pteridine reductase 1.

For the compound `COC(=O)C1CCN(C(=O)c2ccc(SCc3cnc4nc(N)nc(N)c4n3)nc2)CC1`, the selectivity ratio stood at 10 in data set [4], 37 in [5], 1480 in data set [6] and 89000 in [7]. The IC50 is 89 µM on Dihydrofolate reductase; 9.36 µM in [1]; 0.001 µM in data set [2]; 2.4 µM in data set [3]; 0.06 µM on Pteridine reductase 1. In the data set with 786-0, the Activity came to 20%.

In the case of `COc1cc(Oc2ccc(CNCc3cnc4nc(N)nc(N)c4n3)cc2)cc(OC)c1OC`, the selectivity ratio in [4] stood at 1; in data set [5], 1; in [6], 588; in [7], 286. Further, the IC50 in [2] is 0.35 µM; at Pteridine reductase 1, 0.17 µM. For the same compound, the Activity in the data set on A549 stood at 100%; in the data set on 786-0, 0%.

As for `NC(=O)C1CCN(C(=O)c2ccc(NCc3cnc4nc(N)nc(N)c4n3)cc2)CC1`, the IC50 is 1.11 µM in [1], 0.82 µM in [2] and 2.9 µM in [3]. The Activity with A549 and in the data set with 786-0 was 0% throughout.

For the compound `CCOC(=O)C1CCN(C(=O)c2ccc(N(CC)Cc3cnc4nc(N)nc(N)c4n3)cc2)CC1`, the half-maximal inhibitory concentration (IC50) at Dihydrofolate reductase came to 13 µM; in data set [1], 0.18 µM; in [2] it was 0.001 µM; in [3], 0.23 µM; at Pteridine reductase 1, 0.1 µM.

For `Nc1nc(N)c2nc(CNc3ccc(C(=O)N4CCC(C(=O)O)CC4)cc3)cnc2n1`, the values for the IC50 in [1], in data set [2] and in [3] were 0.6 µM, 1.72 µM and 1.38 µM, respectively. Moreover, the Activity with A549 and in the data set with 786-0 was 0% each time.

Regarding `COC(=O)C1CCN(C(=O)c2ccc(NCc3cnc4nc(N)nc(N)c4n3)cn2)CC1`, the IC50 on Dihydrofolate reductase turned out to be 60 µM; in [1], 1.36 µM; in data set [2], 0.55 µM; in data set [3], 2.57 µM. In the data set with 786-0, the Activity stood at 0%.

Regarding `CCOC(=O)C1CCCN1C(=O)c1ccc(NCc2cnc3nc(N)nc(N)c3n2)cc1` (stereo not drawn), the selectivity ratio in data set [4] is 8; in data set [5] it was 10; in data set [7], 0.08. Also, the results for the IC50 in data set [1] and in [3] were 1.21 µM and 0.98 µM, respectively. The Activity with 786-0 was 0%.

Regarding `CN(Cc1cnc2nc(N)nc(N)c2n1)c1ccc(C(=O)N2CCCCC2)cc1`, the selectivity ratio amounted to 15 in data set [4], 21 in data set [5], 213 in data set [6] and 2980 in [7]. For the same compound, the 50% inhibitory concentration (IC50) in data set [1] was 2.05 µM; in [2] it was 0.01 µM; in data set [3] it was 1.45 µM; at Pteridine reductase 1, 0.14 µM. For the same compound, in the data set on 786-0, the Activity was 15%.

`Nc1nc(N)c2nc(CNCc3ccc(Oc4ccccc4)cc3)cnc2n1`: the selectivity ratio in data set [4] worked out at 1; in data set [5], 1; in [6] it was 102; in [7], 526. Also, the half-maximal inhibitory concentration (IC50) is 0.19 µM in data set [2] and 0.98 µM at Pteridine reductase 1. In addition, the Activity in the data set with 786-0 turned out to be 0%.

With `Nc1nc(N)c2nc(C(=O)NCc3ccccc3)cnc2n1`, the selectivity ratio in [4] was 1; in data set [5], 1; in [6] it was 18; in data set [7], 10000. The concentration for half-maximal inhibition (IC50) in data set [2] was 0.01 µM; on Pteridine reductase 1, 5.5 µM. In addition, the values for the Activity with A549 and in the data set on 786-0 were 100% and 0%, respectively.

As for `CCOC(=O)C1CCN(C(=O)c2ccc(N(C)Cc3cnc4nc(N)nc(N)c4n3)cc2)CC1`, the selectivity ratio in data set [4] was 90; in data set [5], 1; in data set [6], 27; in data set [7] it was 300. Further, the half-maximal inhibitory concentration (IC50) at Dihydrofolate reductase is 12 µM; in [1] it was 0.13 µM; in data set [2], 0.04 µM; in data set [3], 9 µM; at Pteridine reductase 1 it was 0.45 µM. In the data set on 786-0, the Activity turned out to be 0%.

As to `COc1ccc(CNC(=O)c2ccc(CNCc3cnc4nc(N)nc(N)c4n3)cc2)cc1OC`, the selectivity ratio amounted to 1 in data set [4], 2 in data set [5], 64 in data set [6] and 455 in data set [7]. For the same compound, the IC50 amounted to 0.22 µM in data set [2] and 1.57 µM at Pteridine reductase 1. Moreover, the Activity in the data set with 786-0 was determined as 0%.

Regarding `C#CCN(Cc1cnc2nc(N)nc(N)c2n1)c1ccc(C(=O)N2CCC(C(=O)OC)CC2)cc1`, the selectivity ratio in data set [4] came to 110; in data set [5], 66; in data set [6] it was 244; in [7], 1950. Also, the IC50 came to 78 µM at Dihydrofolate reductase; 0.71 µM in data set [1]; 0.04 µM in [2]; 1.18 µM in [3]; 0.32 µM on Pteridine reductase 1.

For the compound `Nc1nc(N)c2nc(C(=O)NCc3cccc(C(F)(F)F)c3)cnc2n1`, the selectivity ratio in data set [4] was 1; in [5] it was 1; in data set [6], 303; in data set [7] it was 10000. In addition, the IC50 stood at 0.01 µM in [2] and 0.33 µM at Pteridine reductase 1. Also, the Activity in the data set on A549 turned out to be 100%; with 786-0 it was 0%.

For the compound `CCN(Cc1cnc2nc(N)nc(N)c2n1)c1ccc(C(=O)N2CCC(C(=O)OC)CC2)cc1`, the results for the selectivity ratio in data set [4], in data set [5] and in data set [7] were 9, 7 and 48, respectively. The concentration for half-maximal inhibition (IC50) at Dihydrofolate reductase worked out at 4.3 µM; in [1], 0.46 µM; in data set [2] it was 0.09 µM; in data set [3], 0.62 µM; on Pteridine reductase 1 it was 13.3 µM. Also, the Activity with A549 is recorded as 100%; with 786-0, 0%.

Consider `COC(=O)C1CCN(C(=O)c2ccc(NCc3cnc4nc(N)nc(N)c4n3)cc2)CC1`, for which the IC50 was determined as 51 µM on Dihydrofolate reductase, 0.62 µM in [1], 0.11 µM in data set [2] and 20.5 µM in data set [3]. The Activity was found to be 100% in the data set on A549 and 0% in the data set on 786-0.

For `COc1ccc(CNC(=O)c2ccc(CNCc3cnc4nc(N)nc(N)c4n3)cc2)cc1`, the selectivity ratio in data set [4] came out at 1; in [5], 1; in [6], 68; in data set [7], 769. Further, the concentration for half-maximal inhibition (IC50) in [2] amounted to 0.13 µM; at Pteridine reductase 1, 1.48 µM. In addition, the Activity in the data set on 786-0 is reported as 0%.
